Reference: ChEMBL document CHEMBL1128374, “Preparation and in vitro activities of ethers of [D-serine]8-cyclosporin” (J Med Chem, 1995)
Values after ≈ are worked out from the molar mass of the structure shown.

How the values were obtained:
Type in all cases: functional
Mus musculus [1] = species on record: Mus musculus; assay: In vitro inhibition of interleukin-2 (IL-2) production induced by stimulating lymphocytes derived from mouse spleens with the […]; conditions: Spleen
Procedure, shortened: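 Compounds added with concanavalin A to the primary culture; supernatants collected at 48 h. IL-2 content measured by growth of IL-2-dependent CTLL cells, read as tritiated thymidine incorporation after 48 h. IC50 determined, with cyclosporin A run in parallel.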

Mus musculus [2] = species on record: Mus musculus; assay: In vitro efficacy on humoral immune response by Mishell-Dutton assay (MD).
Procedure, shortened: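 Spleen lymphocytes from female OF1 mice (ca. 10 x 10^6) cultured 3 days with sheep erythrocytes (ca. 30 x 10^6) and test compound. Cells then plated on agar with fresh erythrocytes; plaques form by complement lysis. Read-out is the count of antibody-producing plaque-forming cells. Cyclosporin A run in parallel.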

Mus musculus [3] = species on record: Mus musculus; assay: In vitro efficacy to suppress lymphocyte proliferation as measured by the incorporation of a labeled precursor ([3H]- thymidine) into DNA in Mixed Lymphocyte reaction (MLR).
Procedure, shortened: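 Cells from spleens of female CBA mice aged 8–10 weeks (ca. 5 x 10^5). Compounds made up at 20 mg/mL in 9:1 (v/v) ethanol/Tween 80, then diluted in saline before adding to medium. Four concentrations per compound across 1.8–1000 ng/mL, in triplicate cultures. IC50 is the calculated concentration giving 50% inhibition of proliferation. Cyclosporin A run in parallel as control.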

IC50 (Mus musculus [1]) [µg/mL] | IC50 (Mus musculus [2]) [µg/mL] | SMILES | IC50 (Mus musculus [3]) [µg/mL]
0.115 (≈ 0.0914 µM) | 0.032 (≈ 0.0254 µM) | C=CCOC[C@H]1NC(=O)[C@H](C)NC(=O)[C@H](CC(C)C)N(C)C(=O)[C@H](C(C)C)NC(=O)[C@H](CC(C)C)N(C)C(=O)CN(C)C(=O)[C@H](CC)NC(=O)[C@H]([C@H](O)[C@H](C)C/C=C/C)N(C)C(=O)[C@H](C(C)C)N(C)C(=O)[C@H](CC(C)C)N(C)C(=O)[C@H](CC(C)C)N(C)C1=O | 0.088 (≈ 0.0699 µM)
0.07 (≈ 0.0549 µM) | 0.063 (≈ 0.0494 µM) | C/C=C/C[C@@H](C)[C@@H](O)[C@H]1C(=O)N[C@@H](CC)C(=O)N(C)CC(=O)N(C)[C@@H](CC(C)C)C(=O)N[C@@H](C(C)C)C(=O)N(C)[C@@H](CC(C)C)C(=O)N[C@@H](C)C(=O)N[C@H](COCC(N)=O)C(=O)N(C)[C@@H](CC(C)C)C(=O)N(C)[C@@H](CC(C)C)C(=O)N(C)[C@@H](C(C)C)C(=O)N1C | 0.064 (≈ 0.0502 µM)
0.38 (≈ 0.301 µM) | 0.095 (≈ 0.0753 µM) | C/C=C/C[C@@H](C)[C@@H](O)[C@H]1C(=O)N[C@@H](CC)C(=O)N(C)CC(=O)N(C)[C@@H](CC(C)C)C(=O)N[C@@H](C(C)C)C(=O)N(C)[C@@H](CC(C)C)C(=O)N[C@@H](C)C(=O)N[C@H](COCCN)C(=O)N(C)[C@@H](CC(C)C)C(=O)N(C)[C@@H](CC(C)C)C(=O)N(C)[C@@H](C(C)C)C(=O)N1C | 0.22 (≈ 0.174 µM)
0.09 (≈ 0.0716 µM) | 0.036 (≈ 0.0286 µM) | C#CCOC[C@H]1NC(=O)[C@H](C)NC(=O)[C@H](CC(C)C)N(C)C(=O)[C@H](C(C)C)NC(=O)[C@H](CC(C)C)N(C)C(=O)CN(C)C(=O)[C@H](CC)NC(=O)[C@H]([C@H](O)[C@H](C)C/C=C/C)N(C)C(=O)[C@H](C(C)C)N(C)C(=O)[C@H](CC(C)C)N(C)C(=O)[C@H](CC(C)C)N(C)C1=O | 0.072 (≈ 0.0573 µM)
0.53 (≈ 0.415 µM) | 0.48 (≈ 0.376 µM) | C/C=C/C[C@@H](C)[C@@H](O)[C@H]1C(=O)N[C@@H](CC)C(=O)N(C)CC(=O)N(C)[C@@H](CC(C)C)C(=O)N[C@@H](C(C)C)C(=O)N(C)[C@@H](CC(C)C)C(=O)N[C@@H](C)C(=O)N[C@H](COCC(=O)O)C(=O)N(C)[C@@H](CC(C)C)C(=O)N(C)[C@@H](CC(C)C)C(=O)N(C)[C@@H](C(C)C)C(=O)N1C | 0.44 (≈ 0.345 µM)
0.012 (≈ 0.0092 µM) | 0.028 (≈ 0.0215 µM) | C/C=C/C[C@@H](C)[C@@H](O)[C@H]1C(=O)N[C@@H](CC)C(=O)N(C)CC(=O)N(C)[C@@H](CC(C)C)C(=O)N[C@@H](C(C)C)C(=O)N(C)[C@@H](CC(C)C)C(=O)N[C@@H](C)C(=O)N[C@H](COCCOC(C)=O)C(=O)N(C)[C@@H](CC(C)C)C(=O)N(C)[C@@H](CC(C)C)C(=O)N(C)[C@@H](C(C)C)C(=O)N1C | 0.018 (≈ 0.0138 µM)
0.024 (≈ 0.0195 µM) | < 0.01 | C/C=C/C[C@@H](C)[C@@H](O)[C@H]1C(=O)N[C@@H](CC)C(=O)N(C)CC(=O)N(C)[C@@H](CC(C)C)C(=O)N[C@@H](C(C)C)C(=O)N(C)[C@@H](CC(C)C)C(=O)N[C@@H](C)C(=O)N[C@H](COC)C(=O)N(C)[C@@H](CC(C)C)C(=O)N(C)[C@@H](CC(C)C)C(=O)N(C)[C@@H](C(C)C)C(=O)N1C | < 0.008

Second part, the molecule before the results:

SMILES | IC50 (Mus musculus [1]) [µg/mL] | IC50 (Mus musculus [2]) [µg/mL] | IC50 (Mus musculus [3]) [µg/mL]
C/C=C/C[C@@H](C)[C@@H](O)[C@H]1C(=O)N[C@@H](CC)C(=O)N(C)CC(=O)N(C)[C@@H](CC(C)C)C(=O)N[C@@H](C(C)C)C(=O)N(C)[C@@H](CC(C)C)C(=O)N[C@@H](C)C(=O)N[C@H](COCCC2OCCO2)C(=O)N(C)[C@@H](CC(C)C)C(=O)N(C)[C@@H](CC(C)C)C(=O)N(C)[C@@H](C(C)C)C(=O)N1C | 0.086 (≈ 0.0652 µM) | 0.105 (≈ 0.0796 µM) | 0.117 (≈ 0.0887 µM)
C/C=C/C[C@@H](C)[C@@H](O)[C@H]1C(=O)N[C@@H](CC)C(=O)N(C)CC(=O)N(C)[C@@H](CC(C)C)C(=O)N[C@@H](C(C)C)C(=O)N(C)[C@@H](CC(C)C)C(=O)N[C@@H](C)C(=O)N[C@H](COCCOCCO)C(=O)N(C)[C@@H](CC(C)C)C(=O)N(C)[C@@H](CC(C)C)C(=O)N(C)[C@@H](C(C)C)C(=O)N1C | 0.075 (≈ 0.0574 µM) | 0.035 (≈ 0.0268 µM) | 0.17 (≈ 0.13 µM)
C=C(COC[C@H]1NC(=O)[C@H](C)NC(=O)[C@H](CC(C)C)N(C)C(=O)[C@H](C(C)C)NC(=O)[C@H](CC(C)C)N(C)C(=O)CN(C)C(=O)[C@H](CC)NC(=O)[C@H]([C@H](O)[C@H](C)C/C=C/C)N(C)C(=O)[C@H](C(C)C)N(C)C(=O)[C@H](CC(C)C)N(C)C(=O)[C@H](CC(C)C)N(C)C1=O)CO[Si](C)(C)C(C)(C)C | > 1 | > 1 | 0.45 (≈ 0.321 µM)
C/C=C/C[C@@H](C)[C@@H](O)[C@H]1C(=O)N[C@@H](CC)C(=O)N(C)CC(=O)N(C)[C@@H](CC(C)C)C(=O)N[C@@H](C(C)C)C(=O)N(C)[C@@H](CC(C)C)C(=O)N[C@@H](C)C(=O)N[C@H](COCCNS(=O)(=O)c2cccc3c(N(C)C)cccc23)C(=O)N(C)[C@@H](CC(C)C)C(=O)N(C)[C@@H](CC(C)C)C(=O)N(C)[C@@H](C(C)C)C(=O)N1C | 0.057 (≈ 0.0381 µM) | 0.048 (≈ 0.0321 µM) | 0.11 (≈ 0.0736 µM)
C/C=C/C[C@@H](C)[C@@H](O)[C@H]1C(=O)N[C@@H](CC)C(=O)N(C)CC(=O)N(C)[C@@H](CC(C)C)C(=O)N[C@@H](C(C)C)C(=O)N(C)[C@@H](CC(C)C)C(=O)N[C@@H](C)C(=O)N[C@H](COCc2ccccc2)C(=O)N(C)[C@@H](CC(C)C)C(=O)N(C)[C@@H](CC(C)C)C(=O)N(C)[C@@H](C(C)C)C(=O)N1C | 0.095 (≈ 0.0726 µM) | 0.46 (≈ 0.351 µM) | 0.25 (≈ 0.191 µM)
C/C=C/C[C@@H](C)[C@@H](O)[C@H]1C(=O)N[C@@H](CC)C(=O)N(C)CC(=O)N(C)[C@@H](CC(C)C)C(=O)N[C@@H](C(C)C)C(=O)N(C)[C@@H](CC(C)C)C(=O)N[C@@H](C)C(=O)N[C@H](COCC(C)CO)C(=O)N(C)[C@@H](CC(C)C)C(=O)N(C)[C@@H](CC(C)C)C(=O)N(C)[C@@H](C(C)C)C(=O)N1C (stereo partly specified) | 0.017 (≈ 0.0132 µM) | 0.024 (≈ 0.0186 µM) | 0.013 (≈ 0.0101 µM)
C=C(COC[C@H]1NC(=O)[C@H](C)NC(=O)[C@H](CC(C)C)N(C)C(=O)[C@H](C(C)C)NC(=O)[C@H](CC(C)C)N(C)C(=O)CN(C)C(=O)[C@H](CC)NC(=O)[C@H]([C@H](O)[C@H](C)C/C=C/C)N(C)C(=O)[C@H](C(C)C)N(C)C(=O)[C@H](CC(C)C)N(C)C(=O)[C@H](CC(C)C)N(C)C1=O)C(=O)OC | 0.1 (≈ 0.0759 µM) | 0.016 (≈ 0.0122 µM) | 0.04 (≈ 0.0304 µM)
C=C(CO)COC[C@H]1NC(=O)[C@H](C)NC(=O)[C@H](CC(C)C)N(C)C(=O)[C@H](C(C)C)NC(=O)[C@H](CC(C)C)N(C)C(=O)CN(C)C(=O)[C@H](CC)NC(=O)[C@H]([C@H](O)[C@H](C)C/C=C/C)N(C)C(=O)[C@H](C(C)C)N(C)C(=O)[C@H](CC(C)C)N(C)C(=O)[C@H](CC(C)C)N(C)C1=O | 0.048 (≈ 0.0372 µM) | 0.032 (≈ 0.0248 µM) | < 0.008
C/C=C/C[C@@H](C)[C@@H](O)[C@H]1C(=O)N[C@@H](CC)C(=O)N(C)CC(=O)N(C)[C@@H](CC(C)C)C(=O)N[C@@H](C(C)C)C(=O)N(C)[C@@H](CC(C)C)C(=O)N[C@@H](C)C(=O)N[C@H](CO)C(=O)N(C)[C@@H](CC(C)C)C(=O)N(C)[C@@H](CC(C)C)C(=O)N(C)[C@@H](C(C)C)C(=O)N1C | < 0.008 | 0.026 (≈ 0.0213 µM) | < 0.008
C=C(CCl)COC[C@H]1NC(=O)[C@H](C)NC(=O)[C@H](CC(C)C)N(C)C(=O)[C@H](C(C)C)NC(=O)[C@H](CC(C)C)N(C)C(=O)CN(C)C(=O)[C@H](CC)NC(=O)[C@H]([C@H](O)[C@H](C)C/C=C/C)N(C)C(=O)[C@H](C(C)C)N(C)C(=O)[C@H](CC(C)C)N(C)C(=O)[C@H](CC(C)C)N(C)C1=O | > 0.1 | 0.23 (≈ 0.176 µM) | 0.27 (≈ 0.207 µM)
